MT1-MMP act inh – blockers of MT1-MMP proenzyme processing, primary screen, HT1080 RFP-PRO-GFP cells, GFP/RFP fluorescence | Matrix metalloproteinase-14 (Homo sapiens), P50281 | GFP/RFP ratio fluorescence, overnight; percent of plate control window, DMSO zero | GFP/RFP ratio change, % at 20 µM | 360,000 tested, 0.061% active | AID 651647, 2012;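 active = GFP/RFP ratio change of at least 30% with cell ATP level not reduced by more than half and red fluorescence within 50% of control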
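Test system: HT1080 RFP-PRO-GFP cells; Benchmarks: DMSO and RFP-L50D-GFP cell wells; Timing: cells overnight before dosing, compound overnight, 37 °C, 5% CO2; Compound: one 20 µM compound dose with 1% DMSO; Read-out: GFP/RFP fluorescence ratio.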
SKN-1 block – suppressors of acrylamide-induced Pgst-4::GFP reporter in worms, primary screen, SKN-1 inhibitor project, whole organism, uHTS, GFP/RFP fluorescence ratio, strain VP596; C. elegans VP596 Pgst-4::GFP/RFP ratio, 24 h; inhibition, % at 21.8 µM; 360,000 tested, 0.49% active;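 active = interference check ratio from 0.5 to 1.5 plus GFP to RFP signal ratio inhibition reaching or exceeding a fixed threshold, cut at about 30% in these data, passing the limit was not always enough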
Arrestin-AP2 inh – inhibitors of beta-arrestin/AP2 binding, primary screen, biochemical, GPCR trafficking, flow cytometry. FITC-arrestin peptide / GST-AP2 beads; AP2 beta2 appendage carries R879A mutation. inhibition, % at 10 µM. beta-arrestin 1 C-terminal peptide binding to AP2 beta2-adaptin appendage (human). 340,000 tested, 0.31% active;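 active = inhibition above a set limit, near 3 SD of compounds lacking own fluorescence, cut at about 54% in these data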;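 note: plate controls were DMSO wells for no effect and 5 µM unlabelled arrestin peptide for full effect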
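test system = AP2 appendage R879A on GSH beads | buffer or medium = PBS plus Tween 20 (0.05%) and BSA (0.1%) | incubation = 12 min plus 1 h, RT | detection = bead flow cytometry, FITC channel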
TbMetRS inhib – T. brucei MetRS inhibitors, primary screen, biochemical, luminescence; methionyl-tRNA synthetase (Trypanosoma brucei brucei); purified T. brucei MetRS, ATP depletion, Kinase-Glo luminescence; inhibition, % at 11.9 µM; 360,000 tested, 0.4% active; AID 624268, 2012;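 active = inhibition above a per-plate cutoff of the control wells' mean inhibition plus 3 SD, cut at about 5.5% in these data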;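 note: 0% = DMSO wells median and 100% = median of wells with control inhibitor compound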
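Material – parasite MetRS enzyme · Medium – HEPES-MgCl2-KCl buffer plus DTT, spermine, BSA, pyrophosphatase · Reagent – ATP, methionine and E. coli bulk tRNA substrates · Times – 15 min enzyme-compound preincubation, 2 h reaction, 10 min detection, 25 °C · Measured by – luminescence of leftover ATP · Evaluation – percent inhibition relative to median high and low control wells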
Rin1-Abl PPI inh – inhibitors of Rin1-Abl protein binding, primary screen, biochemical, TR-FRET. Tyrosine-protein kinase ABL1 (Homo sapiens) + Ras and Rab interactor 1 (Homo sapiens), …. inhibition, % at 7.35 µM. 360,000 tested, 0.4% active; in the data active = inhibition above about 5%, passing the limit was not always enough
Arr-AP2 CP1 – inhibitors of arrestin peptide binding to AP2, confirmation, biochemical, cherry pick 1, flow cytometry beads. shares compounds with Arrestin-AP2 inh. GST-AP2 beads, FITC arrestin peptide binding; GST-fused beta2-adaptin appendage, R879A mutant. inhibition, % at 10 µM. 1,300 tested, 2% active;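 active = inhibition above a set limit, roughly 3 SD of non-fluorescent compound noise, cut at about 38% in these data; inactive = inhibition at or below that limit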;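 note: loss of bead fluorescence from 50 nM FITC arrestin peptide bound to appendage; 0% = negative control wells and 100% = excess unlabelled arrestin peptide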
Target sequence (P63010 whole entry, looked up, the tested form may be a part, one chain of several): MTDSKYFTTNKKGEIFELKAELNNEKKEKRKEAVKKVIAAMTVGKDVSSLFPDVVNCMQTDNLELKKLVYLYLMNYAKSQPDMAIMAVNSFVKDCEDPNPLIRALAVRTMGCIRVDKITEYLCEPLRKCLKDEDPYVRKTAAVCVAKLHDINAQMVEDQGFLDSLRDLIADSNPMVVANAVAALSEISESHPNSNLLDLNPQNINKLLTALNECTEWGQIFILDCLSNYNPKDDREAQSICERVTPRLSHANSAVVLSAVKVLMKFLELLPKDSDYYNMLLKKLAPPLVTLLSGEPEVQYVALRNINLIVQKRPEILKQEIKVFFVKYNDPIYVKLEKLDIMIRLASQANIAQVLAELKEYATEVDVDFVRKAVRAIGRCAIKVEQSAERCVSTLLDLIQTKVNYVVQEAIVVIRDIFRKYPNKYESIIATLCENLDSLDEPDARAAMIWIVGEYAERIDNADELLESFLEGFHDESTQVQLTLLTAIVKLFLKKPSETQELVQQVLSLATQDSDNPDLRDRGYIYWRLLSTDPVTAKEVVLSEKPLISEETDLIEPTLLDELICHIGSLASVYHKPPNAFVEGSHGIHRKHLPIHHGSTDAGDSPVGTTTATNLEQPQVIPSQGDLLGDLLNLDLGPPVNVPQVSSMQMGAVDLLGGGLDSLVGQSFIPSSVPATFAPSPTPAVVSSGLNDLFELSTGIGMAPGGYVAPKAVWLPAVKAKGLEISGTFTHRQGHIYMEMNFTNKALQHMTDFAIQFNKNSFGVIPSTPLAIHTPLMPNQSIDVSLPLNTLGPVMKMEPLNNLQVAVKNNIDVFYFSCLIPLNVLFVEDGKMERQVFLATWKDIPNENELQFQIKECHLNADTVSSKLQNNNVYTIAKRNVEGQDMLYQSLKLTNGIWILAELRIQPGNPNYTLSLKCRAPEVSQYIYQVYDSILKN
GST-FITC bead – GST-fluorescein capture on glutathione beads, confirmation, artefact control for arrestin-AP2 inhibitor project, biochemical, cherry pick 1, flow cytometry | GST-fluorescein binding to GSH beads, fluorescence, counter-screen | shares compounds with Arrestin-AP2 inh | AID 588338, 2011 | inhibition, % at 10 µM | 1,300 tested, 2% active;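 active = inhibition above 50%, about 3 SD of the inhibition seen with non-fluorescent compounds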;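 note: fluorescein maleimide labelled GST captured on 4 micron glutathione beads; higher means more loss of bead fluorescence from quenching or blocked binding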
The depositor's hits bear a star; nt = no result shown. Compounds with a hit are over-represented: about 1.6% of the library has one in this group of screens.

SMILES	MT1-MMP act inh	SKN-1 block	Arrestin-AP2 inh	TbMetRS inhib	Rin1-Abl PPI inh	Arr-AP2 CP1	GST-FITC bead
O=C(C1CCN(S(=O)(=O)c2cc(Cl)ccc2Cl)CC1)N1CCOCC1	-3.7	11.9	56.0*	-0.7	1.7	-1.9	-5.9
Cc1ccc(NC(=O)CSc2ncccn2)cc1S(=O)(=O)N1CCOCC1	-1.7	8.7	2.5	0.0	1.6	nt	nt
COC(=O)c1cccc(OCC(O)Cn2ccnc2)c1 (stereo not given)	0.8	14.7	-11.3	-0.6	0.0	nt	nt
Cc1ccc(CN2C(=O)CCC2C(=O)NCCN2CCN(c3cccc(Cl)c3)CC2)cc1 (stereo not given)	-0.6	0.6	5.8	-0.6	-0.4	6.6	1.7
CCn1c(C(=O)NCCCc2ccccc2)cc2sccc21	-0.5	-4.5	58.1*	0.0	-5.7	4.1	0.0
O=S1(=O)CC(N2CCCC2)CN1Cc1cn(Cc2ccccc2)nn1 (stereo not given)	3.8	15.0	nt	0.0	nt	nt	nt
O=C1C(Cl)=C(NC(=O)c2ccccc2)C(=O)C(Cl)=C1NC(=O)c1ccccc1	-3.8	7.2	58.1*	1.0	2.1	75.0*	8.8
CCOc1ccccc1-c1cnc(NC)cn1	0.9	2.9	nt	-0.2	0.1	nt	nt
C1=C(CCNc2nnnn2-c2ccccc2)CCCC1	2.2	-0.7	54.7*	-0.3	0.4	3.9	-1.4
CCc1ccc2[nH]c(=O)c(CN(CCN(CC)CC)C(=O)NC3CCCCC3)cc2c1	-3.9	26.5	76.1*	0.2	-1.4	8.3	-6.7
Cc1cccc(C)c1NC(=S)Nc1ccc(F)cc1	-2.0	-11.9	57.5*	-0.3	6.9	3.4	-4.0
O=C1c2ccccc2-c2cc(Br)ccc2NC1O (stereo not given)	-1.8	-1.6	nt	-0.2	-1.1	nt	nt
Cn1nc(C(=O)Nc2ccccc2)c2c1-c1ccccc1S(=O)(=O)C2	2.5	-18.6	58.4*	-0.9	0.9	4.8	-8.3
CCCc1ccc2oc(C(=O)N3CCNC(=O)C3CC(=O)OC)c(C)c2c1 (stereo not given)	1.8	-0.6	5.5	0.5	-1.1	nt	nt
COc1ccc(C2=Nc3ccccc3N(C(=O)c3cnccn3)C2C(=O)NC2CCCC2)cc1 (stereo not given)	3.8	-4.4	nt	-0.4	nt	nt	nt
CCOc1ccc(/C=C2\CCC(C3CCCC3)C2=O)cc1OC (stereo not given)	0.7	-15.1	59.2*	-1.1	-1.6	12.3	-3.0
O=C(NCC1CC1)c1ccc2sc([C@H]3C[C@H](O)[C@@H](CO)O3)nc2c1	-7.4	8.8	nt	-0.4	1.1	nt	nt
Clc1cc(Cl)c2nc(N3CCCCC3)sc2c1	2.8	8.5	37.9	-0.3	4.3	nt	nt
Cc1ccc2cc(CN(Cc3ccco3)C(=O)NC3CCCCC3)c(=O)[nH]c2c1C	-30.9	18.7	12.5	0.1	6.6	nt	nt
CC(=O)Nc1c(C)nn(-c2ccc([N+](=O)[O-])cc2)c1C	-0.3	-7.9	54.0*	2.5	0.3	-3.4	-10.4
O=C(NCCN1CCOCC1)c1ccc2c(c1)N(Cc1ccccc1)C(=O)c1ccccc1S2	0.7	-8.3	61.9*	-0.6	-3.8	2.1	1.3
COc1ccc(C(=O)OCC(=O)c2c(N)n(C)c(=O)n(C)c2=O)c(OC)c1OC	1.5	-5.2	19.6	0.0	5.2	-0.2	-1.9
O=C1C=CC(=O)N1c1ccc2c(c1)C(NC(=O)C(F)(F)F)c1ccccc1-2 (stereo not given)	0.6	16.4	9.2	-0.3	3.9	nt	nt
Cc1nc2ccc(NC(=S)NC3CCCCC3)cc2nc1C	1.2	8.0	54.9*	-0.3	-1.2	1.1	-6.6
Cc1cc(NC(=O)c2ccccc2F)n(-c2nc3ccccc3[nH]2)n1	-2.7	-10.2	19.9	-0.7	-2.8	4.5	-7.1
SMILES	MT1-MMP act inh	SKN-1 block	Arrestin-AP2 inh	TbMetRS inhib	Rin1-Abl PPI inh	Arr-AP2 CP1	GST-FITC bead
CC1(C)Oc2ccc3ccc(=O)oc3c2/C(=C/Nc2ccc(O)cc2)C1=O	1.1	-2.7	54.8*	-0.4	5.8	-10.3	-4.0
CCCCNS(=O)(=O)c1ccc(NC(=O)Cc2ccccc2[N+](=O)[O-])cc1	-5.2	-7.1	55.7*	-0.3	2.9	1.3	1.3
COc1ccccc1NS(=O)(=O)c1cc(NC(=O)c2sc3cc(Cl)ccc3c2Cl)ccc1C	1.4	2.8	104.7*	-0.1	-0.8	3.2	3.6
O=C(Oc1ccccc1F)c1ccc2c(=O)n3c(nc2c1)CCC3	0.8	-4.1	57.4*	-0.4	4.5	4.6	-1.1
CCN1CCCC1CN(Cc1cc2c(C)cc(C)cc2[nH]c1=O)C(=O)NC1CCCCC1 (stereo not given)	0.1	0.6	13.9	-0.9	3.8	-6.1	-4.4
O=C(CN1CCN(CCC(=O)Nc2ccccc2F)CC1)Nc1ccc(F)cc1	-1.5	1.5	-8.4	-1.8	-3.6	nt	nt
C[C@H](CO)N1C[C@H](C)[C@@H](CN(C)C(=O)NC2CCCCC2)Oc2ccc(NC(=O)Cc3ccccc3)cc2C1=O	4.0	32.2	1.7	-0.5	0.4	nt	nt
Cc1c(N(C(=O)Nc2ccccc2)C2=NCC(C)S2)c(=O)n(-c2ccccc2)n1C (stereo not given)	0.8	1.8	98.0*	0.3	0.9	-2.8	-0.8
Cc1ccc(S(=O)(=O)N(C)C[C@@H]2Oc3ccc(NC(=O)Cn4cnnn4)cc3C(=O)N([C@@H](C)CO)C[C@H]2C)cc1	5.1	10.5	4.6	-0.2	4.1	nt	nt
CC(C)N1CCCC(C)(C(=O)Nc2nc3ccccc3n2C)C1 (stereo not given)	-5.5	8.4	nt	-0.1	-3.5	nt	nt
Cc1cc(Cl)ccc1N(CC(=O)NCc1ccc2c(c1)OCO2)S(C)(=O)=O	1.1	1.5	60.3*	0.3	2.5	11.2	-2.7
O=C(Cn1nnc2ccccc2c1=O)NCCc1ccccc1	-2.7	2.6	-3.3	0.3	2.0	nt	nt
CC(C)COc1ccc(-c2nnc(-c3ccco3)o2)cc1	3.8	43.2*	54.0	-0.5	-4.0	nt	nt
O=C(Oc1ccccc1Cl)c1ccc2c(=O)n3c(nc2c1)CCC3	0.2	-3.9	15.8	-0.4	1.8	nt	nt
CCn1cc(C(=O)N[C@H](C(=O)O)C(C)C)c(=O)c2cc3c(cc21)OCO3	-1.9	-10.6	-10.9	-0.6	-1.7	nt	nt

Screening data: PubChem BioAssay, several laboratories
